Assay results from ChEMBL document CHEMBL1151837, “Structural reassignment, absolute configuration, and conformation of hypurticin, a highly flexible polyacyloxy-6-heptenyl-5,6-dihydro-2H-pyran-2-one” (J Nat Prod, 2009).
≈ marks a conversion by molar mass, not a printed value.

Assays:
HEp-2 = experiment: Cytotoxicity against human Hep2 cells after 72 hrs by sulforhodamine B assay; assay type: functional, cell-based; details: HEp-2, 72 h
Procedure, shortened: (§1)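 Cells kept in RPMI 1640 with 10% FBS at 37 °C, 5% CO2, humidified. Log-phase cells treated in triplicate at 0.16–20.0 µg/mL for 72 h. Cell density read by sulforhodamine B. Value is the dose giving 50% inhibition of control growth (ED50). Ellipticine served as positive control.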

HeLa [1] = experiment: Cytotoxicity against human HeLa cells after 72 hrs by sulforhodamine B assay; assay type: functional, cell-based; procedure, shortened: as §1
KB = experiment: Cytotoxicity against human KB cells after 72 hrs by sulforhodamine B assay; assay type: functional, cell-based; procedure, shortened: as §1
HeLa [2] = experiment: Cell cycle arrest in human HeLa cells assessed as accumulation at G1 phase at 10 times IC50 after 48 hrs by flow cytometry; assay type: functional
Procedure, shortened: (§2)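 HeLa cells in log phase exposed 48 h to compound in DMSO at ten times its cytotoxicity IC50. Fixed in cold 70% (v/v) EtOH, then stained 12 h at 4 °C with Triton X-100, trisodium citrate and RNase A, and filtered through nylon mesh. DNA content measured by flow cytometry gives the percentage of cells in G1, S and G2.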

HeLa [3] = experiment: Cell cycle arrest in human HeLa cells assessed as accumulation at G2 phase at 10 times IC50 after 48 hrs by flow cytometry; assay type: functional; procedure, shortened: as §2
HeLa [4] = experiment: Cell cycle arrest in human HeLa cells assessed as accumulation at S phase at 10 times IC50 after 48 hrs by flow cytometry; assay type: functional; procedure, shortened: as §2

Row | Compound | IC50 (HEp-2) [µg/mL] | IC50 (HeLa [1]) [µg/mL] | IC50 (KB) [µg/mL] | Activity (HeLa [2]) [%] | Activity (HeLa [3]) [%] | Activity (HeLa [4]) [%]
1 | Cc1c2ccncc2c(C)c2c1[nH]c1ccccc12 [ELLIPTECINE] | 0.4 (≈ 1.62 µM) | 0.4 (≈ 1.62 µM) | 0.4 (≈ 1.62 µM) | – | – | –
2 | CC(=O)O[C@H](/C=C\[C@H]1CC=CC(=O)O1)C[C@@H](OC(C)=O)[C@H](C)OC(C)=O [HYPTOLIDE] | 6.2 (≈ 16.8 µM) | 2.8 (≈ 7.6 µM) | 3.6 (≈ 9.77 µM) | 34 | 7 | 57
3 | CC(=O)O[C@H]([C@@H](OC(C)=O)[C@H](/C=C\[C@H]1CC=CC(=O)O1)OC(C)=O)[C@H](C)OC(C)=O [SPICIGEROIDE] | 9.4 (≈ 22 µM) | 15.9 (≈ 37.3 µM) | 5.4 (≈ 12.7 µM) | 40 | 23 | 34
